Measurements published in article PMC11069345 (Bioorganic chemistry, 2024).
Read-outs that look alike come from different tables or passages of the source. Blank lines part the entries; values can stand above or below the compound they belong to.

Tests used:
ABCG2 mRNA expression = assay: mRNA expression levels by qPCR in HEK293-ABCG2 cells; type: cell-based, human; conditions: 50 μM, 72 h
ABCC1 (MRP1) [1] = target: T1, ABCC1 (MRP1) (Homo sapiens, UniProt P33527)
ABCB1 (P-gp) [2] = target: T2, ABCB1 (P-gp) (Homo sapiens, UniProt P08183)
T2 sequence (P08183 whole entry): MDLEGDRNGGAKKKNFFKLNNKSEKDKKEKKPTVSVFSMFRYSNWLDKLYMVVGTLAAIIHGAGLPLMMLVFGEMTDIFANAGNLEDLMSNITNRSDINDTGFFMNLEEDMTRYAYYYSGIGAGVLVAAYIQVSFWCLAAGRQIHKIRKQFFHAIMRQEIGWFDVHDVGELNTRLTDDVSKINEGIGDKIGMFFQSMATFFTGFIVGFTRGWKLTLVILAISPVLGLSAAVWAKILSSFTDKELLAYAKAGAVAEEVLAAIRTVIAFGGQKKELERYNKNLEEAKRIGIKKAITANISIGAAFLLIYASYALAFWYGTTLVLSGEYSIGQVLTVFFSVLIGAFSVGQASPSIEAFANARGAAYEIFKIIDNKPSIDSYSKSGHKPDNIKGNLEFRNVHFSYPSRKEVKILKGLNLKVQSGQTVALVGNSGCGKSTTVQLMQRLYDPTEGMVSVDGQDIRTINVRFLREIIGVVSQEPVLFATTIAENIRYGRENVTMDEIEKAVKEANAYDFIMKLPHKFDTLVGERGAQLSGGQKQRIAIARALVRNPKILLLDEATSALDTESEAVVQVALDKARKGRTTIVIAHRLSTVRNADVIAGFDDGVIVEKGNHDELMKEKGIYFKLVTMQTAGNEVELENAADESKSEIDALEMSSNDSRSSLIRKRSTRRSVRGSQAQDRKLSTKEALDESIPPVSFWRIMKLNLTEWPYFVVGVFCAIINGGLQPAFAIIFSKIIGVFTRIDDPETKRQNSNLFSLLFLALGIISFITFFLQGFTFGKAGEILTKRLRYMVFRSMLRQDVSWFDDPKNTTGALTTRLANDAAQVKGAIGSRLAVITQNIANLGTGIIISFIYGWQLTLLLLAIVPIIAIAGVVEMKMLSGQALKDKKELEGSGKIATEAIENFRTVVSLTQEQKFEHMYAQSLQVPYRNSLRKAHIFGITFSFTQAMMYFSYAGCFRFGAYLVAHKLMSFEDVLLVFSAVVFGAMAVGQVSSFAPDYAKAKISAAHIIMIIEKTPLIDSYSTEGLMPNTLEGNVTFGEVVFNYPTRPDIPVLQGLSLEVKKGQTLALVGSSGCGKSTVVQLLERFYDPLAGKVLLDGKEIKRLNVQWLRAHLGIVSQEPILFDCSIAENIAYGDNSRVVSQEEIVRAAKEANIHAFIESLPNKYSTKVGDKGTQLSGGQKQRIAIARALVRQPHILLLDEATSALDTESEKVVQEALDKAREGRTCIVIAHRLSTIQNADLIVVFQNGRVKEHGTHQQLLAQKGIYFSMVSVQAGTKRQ

HEK293-ABCG2 cells = assay: Chemosensitization assay, co-treatment with SN-38, MTT, 72 h; type: cell-based, human; conditions: co-treatment with SN-38 0.05 μM, 11 at saturating concentration, Ko143 at 0.5 μM
ABCG2 (BCRP) [3] = target: T3, ABCG2 (BCRP) (Homo sapiens, UniProt Q9UNQ0)
T3 sequence (Q9UNQ0 1-655): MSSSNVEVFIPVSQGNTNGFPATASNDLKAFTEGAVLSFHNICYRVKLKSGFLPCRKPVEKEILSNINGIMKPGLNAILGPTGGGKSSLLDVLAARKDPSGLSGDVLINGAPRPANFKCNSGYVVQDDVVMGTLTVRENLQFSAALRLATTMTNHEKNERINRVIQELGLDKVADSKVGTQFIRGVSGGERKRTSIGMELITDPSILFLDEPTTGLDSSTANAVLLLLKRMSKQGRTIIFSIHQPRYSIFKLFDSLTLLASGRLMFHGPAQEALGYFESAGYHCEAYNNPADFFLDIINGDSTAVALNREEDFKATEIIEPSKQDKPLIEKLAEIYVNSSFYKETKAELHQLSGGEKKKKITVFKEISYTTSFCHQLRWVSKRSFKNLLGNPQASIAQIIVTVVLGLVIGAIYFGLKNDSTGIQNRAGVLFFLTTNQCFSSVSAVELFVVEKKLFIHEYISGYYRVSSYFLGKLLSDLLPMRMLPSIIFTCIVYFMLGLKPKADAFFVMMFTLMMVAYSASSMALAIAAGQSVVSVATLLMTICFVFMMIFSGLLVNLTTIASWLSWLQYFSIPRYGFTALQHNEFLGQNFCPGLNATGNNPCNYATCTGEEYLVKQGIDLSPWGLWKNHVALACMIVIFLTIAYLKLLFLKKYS

ABCG2 [4] = target: T4, ABCG2 (Homo sapiens, UniProt Q9UNQ0); type: biochemical
T4 sequence (Q9UNQ0 1-655): T3 sequence (Q9UNQ0 1-655)

[5] = system: HEK293 and HEK293-ABCG2 cells; assay: Cell viability MTT assay, 72 h; type: cell-based, human
Method in brief: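 Parental HEK293 and HEK293-ABCG2 cells were seeded at 1.5×10^4 cells/well, left overnight, then exposed to test compound at 0.19–100 μM for 72 h at 37 °C under 5% CO2. Medium was replaced with 0.5 mg mL−1 MTT for 4 h. Formazan was dissolved in DMSO/ethanol (1:1) and absorbance read at 570 nm.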

ABCC1 (MRP1) [6] = target: T1, ABCC1 (MRP1); assay: Transport inhibition assay: calcein-AM in BHK21-ABCC1 cells, flow cytometry; conditions: for Inhibition (% ± SD) ABCC1 (MRP1) 10 μM: 10 μM compound; for Inhibition (% ± SD) ABCC1 (MRP1) 10 μM / Inhibition (% ± SD) ABCC1 (MRP1) 50 μM: calcein-AM 0.15 μM, relative to verapamil 30 μM (100%); for Inhibition (% ± SD) ABCC1 (MRP1) 50 μM: 50 μM compound
ABCG2 (BCRP) [7] = target: T3, ABCG2 (BCRP); conditions: for Inhibition (% ± SD) ABCG2 (BCRP) 10 μM: 10 μM compound; for Inhibition (% ± SD) ABCG2 (BCRP) 10 μM / Inhibition (% ± SD) ABCG2 (BCRP) 50 μM: mitoxantrone 5 μM, 30 min, relative to Ko143 0.5 μM (100%); for Inhibition (% ± SD) ABCG2 (BCRP) 50 μM: 50 μM compound
ABCB1 (P-gp) [8] = target: T2, ABCB1 (P-gp); assay: Transport inhibition assay: rhodamine 123 in NIH3T3-ABCB1 cells, flow cytometry; conditions: for Inhibition (% ± SD) ABCB1 (P-gp) 10 μM: 10 μM compound; for Inhibition (% ± SD) ABCB1 (P-gp) 10 μM / Inhibition (% ± SD) ABCB1 (P-gp) 50 μM: rhodamine 123 5 μM, relative to GF120918 0.5 μM (100%); for Inhibition (% ± SD) ABCB1 (P-gp) 50 μM: 50 μM compound
[9] = cited from earlier work
ABCG2 [10] = target: T4, ABCG2; conditions: cited from earlier work
[11] = human, probe mitoxantrone (5 μM)

T1 sequence (P33527 whole entry): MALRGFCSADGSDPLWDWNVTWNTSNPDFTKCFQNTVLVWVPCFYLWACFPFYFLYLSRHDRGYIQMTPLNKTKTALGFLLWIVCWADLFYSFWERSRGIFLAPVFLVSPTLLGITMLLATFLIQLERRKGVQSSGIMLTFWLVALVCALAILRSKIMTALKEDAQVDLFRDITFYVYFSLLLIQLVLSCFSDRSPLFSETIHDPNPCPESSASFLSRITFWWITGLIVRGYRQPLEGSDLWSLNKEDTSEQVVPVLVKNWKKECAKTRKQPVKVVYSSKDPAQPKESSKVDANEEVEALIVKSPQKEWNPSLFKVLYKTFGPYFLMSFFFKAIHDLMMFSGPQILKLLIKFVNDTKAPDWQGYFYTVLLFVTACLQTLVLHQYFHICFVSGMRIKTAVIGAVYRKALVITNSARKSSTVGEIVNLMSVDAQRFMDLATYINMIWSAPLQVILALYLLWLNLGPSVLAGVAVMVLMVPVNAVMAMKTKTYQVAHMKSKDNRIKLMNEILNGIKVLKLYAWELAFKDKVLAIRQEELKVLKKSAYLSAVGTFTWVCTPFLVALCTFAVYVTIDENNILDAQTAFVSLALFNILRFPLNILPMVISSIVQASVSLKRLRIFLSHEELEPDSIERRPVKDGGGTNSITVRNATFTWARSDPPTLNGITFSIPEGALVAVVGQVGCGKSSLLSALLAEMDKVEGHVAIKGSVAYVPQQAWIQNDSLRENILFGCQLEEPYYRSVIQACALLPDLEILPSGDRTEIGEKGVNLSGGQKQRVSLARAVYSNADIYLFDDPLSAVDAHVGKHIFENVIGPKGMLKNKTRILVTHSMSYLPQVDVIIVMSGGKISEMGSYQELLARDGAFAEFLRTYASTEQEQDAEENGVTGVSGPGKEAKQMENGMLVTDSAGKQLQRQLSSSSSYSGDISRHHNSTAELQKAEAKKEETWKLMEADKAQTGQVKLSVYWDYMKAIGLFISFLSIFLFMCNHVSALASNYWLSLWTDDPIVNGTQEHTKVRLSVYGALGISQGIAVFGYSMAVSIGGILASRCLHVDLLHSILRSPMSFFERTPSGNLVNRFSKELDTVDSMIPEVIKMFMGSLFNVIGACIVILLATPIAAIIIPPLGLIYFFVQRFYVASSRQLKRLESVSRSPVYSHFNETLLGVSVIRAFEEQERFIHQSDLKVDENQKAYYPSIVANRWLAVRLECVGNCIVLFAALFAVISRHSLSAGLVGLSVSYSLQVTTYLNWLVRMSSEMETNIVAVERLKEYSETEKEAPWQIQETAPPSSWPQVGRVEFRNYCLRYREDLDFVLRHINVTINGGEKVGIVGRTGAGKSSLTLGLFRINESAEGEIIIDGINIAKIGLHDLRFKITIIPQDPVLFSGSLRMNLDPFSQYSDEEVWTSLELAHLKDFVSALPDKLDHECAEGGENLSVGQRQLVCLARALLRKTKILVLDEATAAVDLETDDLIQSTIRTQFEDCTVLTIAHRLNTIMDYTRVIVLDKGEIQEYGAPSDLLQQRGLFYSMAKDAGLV

Inhibition (% ± SD) ABCC1 (MRP1) 10 μM (ABCC1 (MRP1) [1]): 4.9 ± 7.0%
Inhibition (% ± SD) ABCC1 (MRP1) 50 μM (ABCC1 (MRP1) [1]): 11.5 ± 5.8%
Inhibition (% ± SD) ABCB1 (P-gp) 10 μM (ABCB1 (P-gp) [2]): −0.7 ± 1.2%
Inhibition (% ± SD) ABCB1 (P-gp) 50 μM (ABCB1 (P-gp) [2]): 2.8 ± 3.8%
Extent of ABCG2 inhibition (partial or complete inhibitor) (ABCG2 (BCRP) [3]): complete ABCG2 inhibitor
IC50 (ABCG2 (BCRP) [3]): 9.5 µM
Inhibition (% ± SD) ABCG2 (BCRP) 10 μM (ABCG2 (BCRP) [3]): 62.0 ± 11.9%
Type of inhibition (Lineweaver-Burk plot) (ABCG2 (BCRP) [3]): mixed type of inhibition
Stimulation of ABCG2 ATPase activity (ABCG2 [4]): ~ 60%
Inhibition of ABCG2 ATPase activity (ABCG2 [4]; 50 µM): ~ 30%
Structure (SMILES): C=CCc1ccc(O)c(-c2cc(CC=C)ccc2OC)c1 [Compound 11]
Effect on mRNA ABCG2 expression levels (ABCG2 mRNA expression): did not significantly affect the transcriptional levels of ABCG2
Reversion of ABCG2-mediated resistance to SN-38 (cell viability) (HEK293-ABCG2 cells): completely revert the MDR phenotype mediated by ABCG2
Concentration with cytotoxic effect ([5]; 0.19 – 100 μM tested, HEK293 and HEK293-ABCG2): > 100 µM
IG50 (concentration that reduces 50% of the cell viability) ([5]; estimated): > 100 µM

Inhibition (% ± SD) ABCC1 (MRP1) 10 μM (ABCC1 (MRP1) [1]): 2.6 ± 1.8%
Inhibition (% ± SD) ABCC1 (MRP1) 50 μM (ABCC1 (MRP1) [1]): 9.1 ± 3.3%
Inhibition (% ± SD) ABCB1 (P-gp) 10 μM (ABCB1 (P-gp) [2]): −1.1 ± 1.5%
Inhibition (% ± SD) ABCB1 (P-gp) 50 μM (ABCB1 (P-gp) [2]): −0.5 ± 2.1%
Inhibition (% ± SD) ABCG2 (BCRP) 10 μM (ABCG2 (BCRP) [3]): 5.9 ± 10.9%
Inhibition (% ± SD) ABCG2 (BCRP) 50 μM (ABCG2 (BCRP) [3]): 32.8 ± 5.5%
Structure (SMILES): C=CCc1ccc(OC)c(-c2cc(CC=C)ccc2OC)c1 [Compound 12]

inhibition at 30 min, 10 μM (ABCC1 (MRP1) [6]; probe calcein-AM (0.15 μM)): 2.9 ± 4.3%
inhibition at 30 min, 50 μM (ABCC1 (MRP1) [6]; probe calcein-AM (0.15 μM)): 4.7 ± 6.4%
inhibition at 30 min, 10 μM (ABCB1 (P-gp) [8]; probe rhodamine 123 (5 μM)): 1.1 ± 4.6%
inhibition at 30 min, 50 μM (ABCB1 (P-gp) [8]; probe rhodamine 123 (5 μM)): -1.2 ± 1.8%
Structure (SMILES): C=CCc1ccc(OC)c(-c2cc(CC=C)cc(O)c2O)c1 [Compound 13, 5,5’-diallyl-2’-methoxy-[1,1’-biphenyl]-2,3-diol]
inhibition at 30 min, 10 μM (ABCG2 (BCRP) [7]; [11]): 4 ± 4.4%
inhibition at 30 min, 50 μM (ABCG2 (BCRP) [7]; [11]): 19.5 ± 4.4%

Structure (SMILES): CCCc1ccc(O)c(-c2cc(CCC)ccc2O)c1 [Compound 14]
Inhibition (% ± SD) ABCC1 (MRP1) 10 μM (ABCC1 (MRP1) [6]): 5.6 ± 5.5%
Inhibition (% ± SD) ABCC1 (MRP1) 50 μM (ABCC1 (MRP1) [6]): 16.0 ± 10.7%
Inhibition (% ± SD) ABCG2 (BCRP) 10 μM (ABCG2 (BCRP) [7]): 1.8 ± 1.7%
Inhibition (% ± SD) ABCG2 (BCRP) 50 μM (ABCG2 (BCRP) [7]): 19.5 ± 4.5%
Inhibition (% ± SD) ABCB1 (P-gp) 10 μM (ABCB1 (P-gp) [8]): 0.5 ± 0.9%
Inhibition (% ± SD) ABCB1 (P-gp) 50 μM (ABCB1 (P-gp) [8]): −6.4 ± 0.3%

Structure (SMILES): CCCc1ccc(O)c(-c2cc(CCC)ccc2OC)c1 [Compound 15]
Inhibition (% ± SD) ABCC1 (MRP1) 10 μM (ABCC1 (MRP1) [6]): 4.3 ± 3.9%
Inhibition (% ± SD) ABCC1 (MRP1) 50 μM (ABCC1 (MRP1) [6]): 5.8 ± 4.1%
Inhibition (% ± SD) ABCG2 (BCRP) 10 μM (ABCG2 (BCRP) [7]): 1.1 ± 5.4%
Inhibition (% ± SD) ABCG2 (BCRP) 50 μM (ABCG2 (BCRP) [7]): 20.4 ± 1.7%
Inhibition (% ± SD) ABCB1 (P-gp) 10 μM (ABCB1 (P-gp) [8]): 0.2 ± 0.8%
Inhibition (% ± SD) ABCB1 (P-gp) 50 μM (ABCB1 (P-gp) [8]): 2.0 ± 1.9%

Structure (SMILES): COc1ccc2c3c([nH]c2c1)[C@H](CC(C)C)N1C(=O)[C@H](CCC(=O)OC(C)(C)C)NC(=O)[C@@H]1C3 [Ko143, reference compound]
IG50 (cytotoxicity) [9]: 18 to 34 µM
Reversion of ABCG2-mediated resistance to SN-38 (cell viability) (HEK293-ABCG2 cells): same percentage of cell viability as the observed for HEK293 cells exposed to SN-38 alone

Structure (SMILES): C=CCc1ccc(O)c(-c2ccc(O)c(CC=C)c2)c1 [honokiol]
Transport by ABCG2 (substrate) (ABCG2 [10]): substrates of ABCG2

Structure (SMILES): C=CCc1ccc(O)c(-c2cc(CC=C)ccc2O)c1 [magnolol]
Transport by ABCG2 (substrate) (ABCG2 [10]): substrates of ABCG2
